Assay results taken from the RNAGym collection of RNA variant scans (doi:10.1126/science.aae0568).
Fewer inactive variants are shown than the library holds.

B1: tRNA (parent)
chain: GUUCCGUUGGCGUAAUGGUAACGCGUCUCCCUCCUAAGGAGAAGACUGCGGGUUCGAGUCCCGUACGGAACG

Variants of: B1
Assay: yeast fitness relative to wild type (ratio to wild type); higher = fitter; tRNA-Arg(CCU), competitive growth, 37 C, YPD
Procedure, shortened: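 Amplicons of the tRNA-Arg(CCU) gene were sequenced, 100-nucleotide paired-end, from the start population and from each end population of a pooled yeast competition. The competition, in six parallel replicates, lasted 24 hours in YPD at 37°C. Fitness relative to wild type was calculated from changes in genotype frequencies. Genotypes had to have ≥ 100 starting reads, and estimates < 0.5 were set to 0.5.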

**Q.** With GUUCCCUUGGCGAAAUGGUAACGCGUCUCCCUCAUAAGGAGAAGACUGCGGGUUCGAGUCCCGUACGGAACG [G6C U13A C34A] as the variant, how does the yeast fitness read?
**A.** ≤ 0.5

**Q.** For GUUCCCUUGGCGAAAUGGUAACGCGUCUCCCUCCUAAGGAGAAGACUGCGGGUACGCGUCCCGUACGGAACG [G6C U13A U54A A57C], which yeast fitness is on record?
**A.** ≤ 0.5

**Q.** Which yeast fitness does the source give for GUUCCCUUGGCGCAAUGGUAACGAGUGUCCCUCCUUAGGAGAAGACUGCGGGUUCGAGUCCCGUACGGAACG [G6C U13C C24A C27G A36U] here?
**A.** ≤ 0.5

**Q.** For GUUCCCUUGGCGCAAUGGUAACGCGUCUCCGUACUAAGGAGAAGACUGCGGGUUCGAGUCCCGUACGGAACG [G6C U13C C31G C33A], which yeast fitness is on record?
**A.** ≤ 0.5

**Q.** Which yeast fitness does the source give for GUUCCCUUGGCGCAAUGGUAACGCGUCUCCCUCCUAAGGAGAAGAAUGCGGGUUCGAGUCCCGUACGGAACG [G6C U13C C46A] here?
**A.** 0.627

**Q.** With GUUCCCUUGGCGGAAUGAUAACGCGUCUCCCUCCUAAGGAGAAGACUGCGGGUUAGAGUCCCGUACGGAACG [G6C U13G G18A C55A] as the variant, how does the yeast fitness read?
**A.** 0.514

**Q.** Which yeast fitness does the source give for GUUCCCUUGGCGUAAAGCUAAGGCGUCUCCCUCCUAAGGAGAAGACUGCGGGUUCGAGUCCCGUACGGAACG [G6C U16A G18C C22G] here?
**A.** 0.615

**Q.** For GUUCCCUUGGCGUAAAGCUAAGGCGUCUCCCUCCUAAGGAGAAGACUGUGGGUUCGAGUCCCGUACGGAACG [G6C U16A G18C C22G C49U], which yeast fitness is on record?
**A.** ≤ 0.5

**Q.** Which yeast fitness does the source give for GUUCCCUUGGCGUAAAGCUAAGGCGUCUCCCUCCUAAGGAGAAGACUGCGGCUUCGAGUCCCGUACGAAACG [G6C U16A G18C C22G G52C G68A] here?
**A.** ≤ 0.5

**Q.** With GUUCCCUUGGCGUAAAGGUAACCCGUCUCCCUCCUAAGGAGAAGACUGCGGGUUCGAGUUCCGUACGGAACG [G6C U16A G23C C60U] as the variant, how does the yeast fitness read?
**A.** 0.625

**Q.** For GUUCCCUUGGCGUAACGGUAACGCGUCUCCCUCCUAAGGAGUAGACUGCGGUUUCGAGUCCCGUACGGAACG [G6C U16C A42U G52U], which yeast fitness is on record?
**A.** 0.634

**Q.** For GUUCCCUUGGCGUAACGGUAACGCGUCUCCCUCCUAAGGAGAAGAGUGCGGGUUCGAGUCCUGUAUGGAACG [G6C U16C C46G C62U C66U], which yeast fitness is on record?
**A.** ≤ 0.5

**Q.** Which yeast fitness does the source give for GUUCCCUUGGCGUAACGGUAACGCGUCUCCCUCCUAAGGACAAGACUGCGAGUUUGAGUCCCGUACGGAACG [G6C U16C G41C G51A C55U] here?
**A.** ≤ 0.5

**Q.** For GUUCCCUUGGCGUAAGGGUCACGCAUCUCCCUCCUAAGGAGAUGACUGCAGGUUUGAGUCCCGUACGGAACG [G6C U16G A20C G25A A43U G50A C55U], which yeast fitness is on record?
**A.** ≤ 0.5

**Q.** With GUUCCCUUGGCGUAAGGGUAACGCGUCUCCCUCCUAAGGAGAAGAAUGCGGGUUCGAGUCCCGUACGGAACG [G6C U16G C46A] as the variant, how does the yeast fitness read?
**A.** 0.599

**Q.** With GUUCCCUUGGCGUAAGGGUAACGCGUCUCCCUCCUAAGCAGAAGACUGCGGGUUCGAGUCCCGUACGGAACG [G6C U16G G39C] as the variant, how does the yeast fitness read?
**A.** ≤ 0.5

**Q.** Which yeast fitness does the source give for GUUCCCUUGGCGUAAUGGCAAAGCGUCUCCCUCCCAAGGAGAAGACUGCGGGUUCGAGUCCCGUACGGUACG [G6C U19C C22A U35C A69U] here?
**A.** ≤ 0.5

**Q.** Which yeast fitness does the source give for GUUCCCUUGGCGUAAUGGCAACGCGUCUUCCUCCUAACGAGAAGACCGCGGGUUCGAGUCCCGUACGGAACG [G6C U19C C29U G38C U47C] here?
**A.** ≤ 0.5

**Q.** Which yeast fitness does the source give for GUUCCCUUGGCGUAAUGGCAACGCGUCUCCCUCCUAACGAGAACAAUGCGGGUUCGAGUCCCGUACGGAACG [G6C U19C G38C G44C C46A] here?
**A.** ≤ 0.5

**Q.** Which yeast fitness does the source give for GUUCCCUUGGCGUAAUGGCAACGCGUCUCCCACCUAAGGAGCAGACUGCGGGUUCGAGUCCCGUACGGAACG [G6C U19C U32A A42C] here?
**A.** ≤ 0.5

**Q.** With GUUCCCUUGGCGUAAUGGGAACGCGUCUCCCUCCUAAGGAGAUGACUGCGGGUUCGACUCCCGUAAGGAACG [G6C U19G A43U G58C C66A] as the variant, how does the yeast fitness read?
**A.** ≤ 0.5

**Q.** For GUUCCCUUGGCGUAAUGGUAACGCGCCUCCAUCCUAACGAGAAGACUGCGGGUUCGAGUCCCGUACGGAACG [G6C U26C C31A G38C], which yeast fitness is on record?
**A.** ≤ 0.5

**Q.** With GUUCCCUUGGCGUAAUGGUAACGCGUCACCCUGCUAAGGAGAAGACUGCGGGUUCGAGUCCCGUACGGAACG [G6C U28A C33G] as the variant, how does the yeast fitness read?
**A.** ≤ 0.5

**Q.** With GUUCCCUUGGCGUAAUGGUAACGCGUCCCACUCCUAAGAAGAAGACUGCGGGUUCGAGUCCCGUACGGAACG [G6C U28C C30A G39A] as the variant, how does the yeast fitness read?
**A.** ≤ 0.5

**Q.** Which yeast fitness does the source give for GUUCCCUUGGCGUAAUGGUAACGCGUCUCCCACCUAAGGAGAAGACUGCGGGUUCGAGUCCCGUACGGAACG [G6C U32A] here?
**A.** 0.756

**Q.** Which yeast fitness does the source give for GUUCCCUUGGCGUAAUGGUAACGCGUCUCCCACCUAAGGAAAAGAUUGCGGGUUCGAGUCCCGUACGGAACG [G6C U32A G41A C46U] here?
**A.** ≤ 0.5

**Q.** Which yeast fitness does the source give for GUUCCCUUGGCGUAAUGGUAACGCGUCUCCCUCCAAAGGUCAAGACUGAGGGUUCGAGUCCCGUACGGAACG [G6C U35A A40U G41C C49A] here?
**A.** ≤ 0.5

**Q.** With GUUCCCUUGGCGUAAUGGUAACGCGUCUCCCUCCAAAGGAGAUGACUGCGGGUUCGAGUCCUGUACGCAACG [G6C U35A A43U C62U G68C] as the variant, how does the yeast fitness read?
**A.** ≤ 0.5

**Q.** For GUUCCCUUGGCGUAAUGGUAACGCGUCUCCCUCCAAAGGAGAACACUGCGGGUUCGAGUCCCGUACGGAACG [G6C U35A G44C], which yeast fitness is on record?
**A.** 0.569

**Q.** Which yeast fitness does the source give for GUUCCCUUGGCGUAAUGGUAACGCGUCUCCCUCCCAAGGAGAAGACUGCGGGUUCGAGUCCCGUACGGAACG [G6C U35C] here?
**A.** 0.866

**Q.** For GUUCCCUUGGCGUAAUGGUAACGCGUCUCCCUCCCAAGGAGAAGACUGCGGGUUCGAGCCCCGUACGGAACG [G6C U35C U59C], which yeast fitness is on record?
**A.** ≤ 0.5

**Q.** With GUUCCCUUGGCGUAAUGGUAACGCGUCUCCCUCCUAAGGAGAAGACAGCGGGUUCGAGUCCCGUACGGAACG [G6C U47A] as the variant, how does the yeast fitness read?
**A.** 0.818

**Q.** Which yeast fitness does the source give for GUUCCCUUGGCGUAAUGGUAACGCGUCUCCCUCCUAAGGAGAAGACAGCGGGUUCGAGUGCCGUACGGAACG [G6C U47A C60G] here?
**A.** ≤ 0.5

**Q.** Which yeast fitness does the source give for GUUCCCUUGGCGUAAUGGUAACGCGUCUCCCUCCUAAGGAGAAGACUGCGGGAUCGAGUACCGUACGGAACG [G6C U53A C60A] here?
**A.** ≤ 0.5

**Q.** Which yeast fitness does the source give for GUUCCCUUGGCGUAAUGGUAACGCGUCUCCCUCCUAAGGAGAAGACUGCGGGCUCGAGUCCCGUACGGAACG [G6C U53C] here?
**A.** 0.865

**Q.** For GUUCCCUUGGCGUAAUGGUAACGCGUCUCCCUCCUAAGGAGAAGACUGCGGGCUCGAGUCCCGUGCGGAACG [G6C U53C A65G], which yeast fitness is on record?
**A.** ≤ 0.5

**Q.** For GUUCCCUUGGCGUAAUGGUAACGCGUCUCCCUCCUAAGGAGAAGACUGCGGGUUCGAGAUCCGUACGGAACG [G6C U59A C60U], which yeast fitness is on record?
**A.** ≤ 0.5

**Q.** Which yeast fitness does the source give for GUUCCCUUGGCGUAAUGGUAACGCGUCUCCCUCCUAAGGAGAAGACUGCGGGUUCGAGUCCCGAACGGAACG [G6C U64A] here?
**A.** 0.853
